Reference: article PMC4706624 (International Journal for Parasitology: Drugs and Drug …, 2015)
Several values for one entry are separate records, joined by “and”; a condition that tells them apart may be missing. Equal entries are not always repeated. Entries after “also recorded” stand apart in the source; their conditions may differ. Blank lines part the entries; values can stand above or below the compound they belong to.

Experiments:
[1] = biological target: T1, PvENT1 (Plasmodium vivax, UniProt A5K8B0); assay: Inhibition of [3H]uridine uptake into PvENT1-expressing yeast; format: cell-based; settings: for fold lower IC50 of PvENT1 than PfENT1: PvENT1 vs PfENT1
T1 sequence (A5K8B0 1-416): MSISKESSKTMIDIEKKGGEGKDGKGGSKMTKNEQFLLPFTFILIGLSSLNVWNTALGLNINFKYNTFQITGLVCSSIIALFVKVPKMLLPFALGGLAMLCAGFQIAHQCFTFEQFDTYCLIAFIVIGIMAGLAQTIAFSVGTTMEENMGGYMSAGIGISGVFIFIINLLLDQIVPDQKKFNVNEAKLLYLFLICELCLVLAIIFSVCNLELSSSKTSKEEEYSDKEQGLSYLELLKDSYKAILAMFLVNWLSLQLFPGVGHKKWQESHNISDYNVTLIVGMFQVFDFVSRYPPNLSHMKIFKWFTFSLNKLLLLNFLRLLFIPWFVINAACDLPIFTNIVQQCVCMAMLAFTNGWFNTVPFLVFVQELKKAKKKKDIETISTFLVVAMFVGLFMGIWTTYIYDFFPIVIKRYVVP

[2] = biological target: T1, PvENT1; assay: Inhibition of [3H]adenosine uptake into PvENT1-expressing yeast; format: cell-based
[3] = system: PvENT1-expressing purine auxotrophic yeast; assay: Growth of PvENT1-expressing purine auxotrophic yeast with a sole purine source; format: cell-based; settings: Saccharomyces cerevisiae, read-out: growth EC50
How it was run: (§1)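 Yeast strain was MATa his3Δ1 leu2Δ0 met15Δ0 ura3Δ0 fui1Δ::KanMX4 ade2Δ::hphNT1 carrying pCM189 (empty or PvENT1). Cells grown to mid-log in SDM-adenine were washed three times in water, diluted to 4 × 10^6 cells/mL, and added 1:1 to adenine or adenosine serially diluted in 2× purine-free SDM.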

[4] = system: empty vector (EV) purine auxotrophic yeast; assay: Growth of empty vector; format: cell-based, Saccharomyces cerevisiae
How it was run: as §1

[5] = system: PfENT1; settings: read-out: PfENT1 IC50; ref Riegelhaupt et al., 2010a; cited from earlier work
[6] = system: hENT1; settings: ref Griffiths et al., 1997, Baldwin et al., 2004, cited from earlier work
[7] = IC50 for inhibition of [^3H]Adenosine by indicated pyrimidine, 50 nM [3H]adenosine, 15 min, PvENT1-expressing yeast, mean ± SD
[8] = [^3H]Adenosine uptake inhibition IC50, hENT1 inhibitors and toxic purine analogs, 50 nM [3H]adenosine, concentrations up to 20 mM, mean ± SD, n = 3
[9] = IC50 for inhibition of [^3H]Uridine by indicated purine, 250 nM [3H]uridine, 15 min, PvENT1-expressing yeast, mean ± SD
[10] = IC50 for inhibition of [^3H]substrate uptake by the indicated purine, WT, Table 4, WT PvENT1, radiolabel [3H]adenosine (#)
[11] = hENT1 inhibitors and toxic purine analogs, 50 nM [3H]adenosine, concentrations up to 20 mM, mean ± SD, n = 3
[12] = read-out: [^3H]Adenosine uptake inhibition IC50, hENT1 inhibitors and toxic purine analogs, 50 nM [3H]adenosine, concentrations up to 20 mM, mean ± SD, n = 3

SMILES: Nc1nc2c(ncn2[C@H]2C[C@H](O)[C@@H](CO)O2)c(=O)[nH]1 [2-deoxyguanosine]
IC50 ([1]; read-out: IC50 for inhibition of [^3H]Uridine by indicated purine, 250 nM [3H]uridine, 15 min, PvENT1-expressing yeast, mean ± SD): 20.5 ± 4.8 µM

SMILES: O=c1[nH]c(=O)n([C@@H]2O[C@H](CO)[C@@H](O)[C@H]2O)cc1F [5-Fluorouridine (5-FUrd), 5-Fluorouridine]
IC50 [2, 7]: 1770 ± 302 µM
IC50 ([2]; IC50 for inhibition of [^3H]adenosine uptake, 50 nM [3H]adenosine): 1700 µM

SMILES: Sc1ncnc2nc[nH]c12 [6-mercaptopurine]
IC50 [2, 8]: 160 µM and 158 µM

SMILES: Nc1ncnc2[nH]cnc12 [Adenine]
EC50 [3]: 27 ± 2 µM
EC50 ([4]; Saccharomyces cerevisiae, read-out: growth EC50): 39 ± 2 µM
IC50 [1, 9]: 1430 ± 736 µM
IC50 of nucleobase relative to the corresponding nucleoside ([1]; PvENT1-expressing yeast): one order of magnitude higher

SMILES: Nc1ncnc2c1ncn2[C@@H]1O[C@H](CO)[C@@H](O)[C@H]1O [Adenosine]
EC50 [3]: 394 ± 85 µM
growth EC50 ([4]; EV yeast, liquid media, sole purine source): failed to grow
IC50 [5]: ~650 µM
IC50 [1, 9]: 142 ± 34 µM
IC50 ([1]; IC50 for inhibition of [^3H]substrate uptake by the indicated purine, WT, Table 4, WT PvENT1, radiolabel [3H]uridine): 167 ± 52 µM
fold lower IC50 of PvENT1 than PfENT1 [1]: 4–5 fold

SMILES: Nc1cc[nH]c(=O)n1 [Cytosine]
IC50 [2, 7]: 6140 ± 1030 µM
effect on radiolabel uptake into PvENT1-expressing yeast (in words) ([2]; [3H]adenosine uptake for pyrimidines): slight inhibition

SMILES: OCCN(CCO)c1nc(N2CCCCC2)c2nc(N(CCO)CCO)nc(N3CCCCC3)c2n1 [Dipyridamole, dipyridamole]
PvENT1 IC50 relative to hENT1 ([2]; PvENT1 vs human ENT1): 1000 fold
IC50 [2, 8]: ~40 µM and 40 µM
concentration range inhibiting hENT1 [6]: 5 to 20 nM

SMILES: Nc1nc2nc[nH]c2c(=O)[nH]1 [Guanine]
IC50 [1, 9]: 6340 ± 2950 µM

SMILES: O=[N+]([O-])c1ccc(CSc2ncnc3c2ncn3C2OC(CO)C(O)C2O)cc1 (stereo not drawn) [NBMPR, 4-nitrobenzylthioinosine]
[^3H]Adenosine uptake inhibition IC50 [2, 11]: did not inhibit; also recorded: not sensitive
[^3H]Adenosine uptake inhibition IC50 ([2]; hENT1 inhibitors and toxic purine analogs, 50 nM [3H]adenosine, concentrations up to 20 mM, mean ± SD, n = 3, listed as 4-nitrobenzylthioinosine (NBMPR)): no effect
IC50 [2, 12]: > 20000 µM
concentrations inhibiting hENT1 ([6]; in words): sub-nanomolar

SMILES: Nc1ncnc2c1ccn2[C@@H]1O[C@H](CO)[C@@H](O)[C@H]1O [Tubercidin, tubercidin (7-deaza-adenosine)]
[^3H]Adenosine uptake inhibition IC50 [2, 11]: failed to inhibit
IC50 [2, 12]: > 20000 µM

Now from value to compound, other results behind:

IC50 [1, 9]: 14.9 ± 1.4 µM
SMILES: Nc1nc2c(ncn2[C@@H]2O[C@H](CO)[C@@H](O)[C@H]2O)c(=O)[nH]1 [Guanosine]

IC50 [2, 10]: 141 ± 24 µM
IC50 [1, 9]: 99 ± 30 µM
fold lower IC50 of PvENT1 than PfENT1 [1]: 4–5 fold
SMILES: O=c1[nH]cnc2nc[nH]c12 [Hypoxanthine]
IC50 [5]: ~480 µM

IC50 [2, 10]: 5 ± 4 µM
IC50 [1, 9]: 3.8 ± 1.4 µM
SMILES: OC[C@H]1O[C@@H](n2cnc3c(O)ncnc32)[C@H](O)[C@@H]1O [Inosine]

IC50 [2, 7]: 183 ± 53 µM
SMILES: Cc1cn([C@H]2C[C@H](O)[C@@H](CO)O2)c(=O)[nH]c1=O [Thymidine]

IC50 [2, 7]: 564 ± 145 µM
SMILES: Cc1c[nH]c(=O)[nH]c1=O [Thymine]

IC50 [2, 7]: 3390 ± 1170 µM
SMILES: O=c1cc[nH]c(=O)[nH]1 [Uracil]

IC50 [2, 7]: 1730 ± 809 µM
SMILES: O=c1ccn([C@@H]2O[C@H](CO)[C@@H](O)[C@H]2O)c(=O)[nH]1 [Uridine]

IC50 [1, 9]: 2550 ± 189 µM
SMILES: O=c1[nH]c(=O)c2[nH]cnc2[nH]1 [Xanthine]

IC50 [1, 9]: 4310 ± 2870 µM
SMILES: O=c1[nH]c(=O)c2ncn([C@@H]3O[C@H](CO)[C@@H](O)[C@H]3O)c2[nH]1 [Xanthosine]
